MT stabilizer – microtubule stabilizers in HeLa cells, primary screen, imaging, high-content imaging; HeLa tubulin immunostaining HCS, 24 h; share of cells brighter than vehicle mean+2SD; % tubulin-high responders, % at 10 µM; 200,000 tested, 0.83% active;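 active means plate Z-score above 3 for both tubulin-high and condensed-nucleus cell shares, with cell loss under 80%, at 10 µM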;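 further: anti alpha tubulin signal scored within the nucleus-defined area of each cell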
DTT redox prof – compounds producing H2O2 with reducing agent – biochemical, NIH compound library profiling, artefact control for MLSCN library redox annotation, primary screen | activation, % at 10 µM | DTT-dependent redox cycling H2O2, phenol red/HRP absorbance; 100% = 100 µM peroxide control, 0% = buffer | 200,000 tested, 0.03% active;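 active means activation of at least 50% relative to the plate's high and low controls in the primary single-dose screen; inactive means activation below 50%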;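 further: compound incubated with DTT at 0.8 mM final as the reducing agent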
Cl transport mod – KCC2 cotransporter modulators, thallium flux, primary screen, cell-based, HEK293 KCC2, FluoZin-2 fluorescence, MLSMR; B-score of Tl+ flux slope (higher = more flux/activation; lower = inhibition) at 10 µM; 190,000 tested, 2.2% active; KCC2 cells, thallium flux FluoZin-2 fluorescence; AID 1456, 2008; Solute carrier family 12 member 5 (Homo sapiens), Q9H2X9;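 active means thallium flux slope and its plate-corrected score both differing from the plate sample mean at a set confidence after two filtering rounds, in either direction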;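 further: slope of fluorescence scaled to starting intensity during 10 to 20 s after thallium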
Target sequence (Q9H2X9 whole entry, looked up): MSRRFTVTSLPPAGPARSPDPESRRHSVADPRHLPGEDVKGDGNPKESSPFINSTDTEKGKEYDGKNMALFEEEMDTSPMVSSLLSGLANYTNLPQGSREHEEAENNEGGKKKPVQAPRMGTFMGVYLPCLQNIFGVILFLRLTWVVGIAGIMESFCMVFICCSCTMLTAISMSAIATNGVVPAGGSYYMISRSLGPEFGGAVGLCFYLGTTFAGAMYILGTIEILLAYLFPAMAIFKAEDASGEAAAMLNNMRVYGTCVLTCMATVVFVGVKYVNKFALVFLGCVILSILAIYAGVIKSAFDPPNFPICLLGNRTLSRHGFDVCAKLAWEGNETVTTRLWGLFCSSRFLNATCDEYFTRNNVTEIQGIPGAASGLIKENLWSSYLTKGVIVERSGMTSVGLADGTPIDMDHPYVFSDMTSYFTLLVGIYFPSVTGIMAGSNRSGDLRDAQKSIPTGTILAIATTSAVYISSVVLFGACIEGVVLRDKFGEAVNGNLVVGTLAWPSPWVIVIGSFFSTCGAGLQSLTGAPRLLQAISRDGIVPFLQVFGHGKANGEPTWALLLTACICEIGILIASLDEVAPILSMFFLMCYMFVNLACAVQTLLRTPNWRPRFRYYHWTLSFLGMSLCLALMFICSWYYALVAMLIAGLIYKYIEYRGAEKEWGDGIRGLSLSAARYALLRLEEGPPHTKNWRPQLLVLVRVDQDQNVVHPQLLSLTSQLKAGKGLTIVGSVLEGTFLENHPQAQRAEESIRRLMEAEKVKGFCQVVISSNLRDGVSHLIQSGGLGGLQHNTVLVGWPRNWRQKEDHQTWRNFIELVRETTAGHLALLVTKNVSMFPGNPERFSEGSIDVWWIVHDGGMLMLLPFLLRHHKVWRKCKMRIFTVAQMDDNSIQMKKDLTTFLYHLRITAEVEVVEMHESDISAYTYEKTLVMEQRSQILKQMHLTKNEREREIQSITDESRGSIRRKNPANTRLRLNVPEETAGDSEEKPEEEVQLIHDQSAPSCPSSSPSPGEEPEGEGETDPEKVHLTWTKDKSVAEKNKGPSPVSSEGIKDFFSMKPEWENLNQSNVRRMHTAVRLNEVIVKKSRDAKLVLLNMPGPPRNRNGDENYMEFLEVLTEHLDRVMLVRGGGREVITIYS
bCat nuc transl – modulators of beta-catenin nuclear translocation, primary screen, imaging, HeLa cells, immunofluorescence, high-content; nuclear translocation activity, % at 5 µM; 190,000 tested, 0.3% active; AID 1665, 2009;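 active means nuclear translocation activity above 50% at 5 µM, with a well cell count of 50 or more; inconclusive means wells under 50 cells across six images, flagged as toxic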;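 further: per-cell ratio of nuclear to cytoplasmic median beta-catenin stain intensity; plate controls were DMSO negative control for no effect and GSK-3 inhibitor IX positive control for full effect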
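Test system: HeLa cells, endogenous beta-catenin; Compound: single 5 µM dose plus 0.02–20 µM confirmation series; Times: compound exposure 24 h at 37°C; Signal: fluorescence imaging of beta-catenin antibody stain plus DAPI; Read-out: % activation, nuclear-to-cytoplasmic median beta-catenin signal ratio per cell.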
ROMK mod – ROMK potassium channel modulators, primary screen, cell-based, thallium flux, MLSMR library; ATP-sensitive inward rectifier potassium channel 1 (Homo sapiens), P48048; Tet-inducible ROMK, thallium flux fluorescence; actives lie on both sides; B-score at 10 µM; 130,000 tested, 2% active;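 active means signal ratio slope over the read window, or its plate-corrected B-score, at least 3 SD from the plate mean, either direction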;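 further: B-score of the F/F0 ratio slope over 7 to 12 s after thallium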
KCC2 sec1 – KCC2 modulators in sodium-free buffer, confirmation, cell-based, HEK293 KCC2, thallium flux, secondary assay; shares compounds with Cl transport mod; FluoZin2 fluorescence; hits give high values; normalised thallium flux (F/F0 slope) at 10 µM; 3,700 tested, 15% active; AID 1713, 2009;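 active means thallium flux slope above the same plate's solvent-only control mean plus 3 SD; inconclusive means the two replicate wells disagree; inactive means no significant difference from solvent-only control wells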
KCC2 bumet counter – thallium flux persisting under bumetanide in KCC2 cells, confirmation, counter-screen for KCC2 modulator project, cell-based, HEK293 KCC2, FluoZin2, secondary assay 3; shares compounds with Cl transport mod; HEK293-KCC2 + bumetanide/ouabain; hits give high values; normalized thallium flux at 10 µM; 3,700 tested, 49% active;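 active means thallium entry rate above the same plate's blocked-transporter control wells by more than 3 SD; inconclusive means the two repeat wells disagree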;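 further: raw slope of fluorescence over initial fluorescence between 10 and 20 s after thallium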
KCC2 sec2 – KCC2 modulators without ouabain present, confirmation, cell-based, HEK293 KCC2, thallium flux, FluoZin2, secondary assay 2. shares compounds with Cl transport mod. thallium flux FluoZin2 fluorescence; actives lie on both sides; F/F0 rise rate, 10–20 s post-thallium. normalized thallium flux at 10 µM. 3,700 tested, 23% active;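 active means thallium flux slope more than 3 SD above or below the plate's solvent-only control mean, mostly below; inconclusive means the two repeat wells disagreed; inactive means no significant shift from solvent-only controls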;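 further: raw slope with 0.1% DMSO as baseline and bumetanide as block control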
HEK293 Tl flux – thallium flux modulation in parental HEK cells, confirmation, counter-screen for KCC2 modulator project, cell-based, counterscreen 1; shares compounds with Cl transport mod; HEK293 parental cells, thallium flux FluoZin2, ouabain; baseline-ratio fluorescence slope, 10–20 s after thallium; thallium flux rate (normalised fluorescence) at 10 µM; 3,700 tested, 46% active; AID 1716, 2009;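 active means thallium flux rate significantly above the same plate's solvent-only control wells, beyond their mean plus 3 SD; inconclusive means the two replicate wells gave conflicting results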
KCC2 ouabain – KCC2 inhibitors and activators, ouabain retest, confirmation, HEK-KCC2 cells. HEK293-KCC2, thallium flux FluoZin2 fluorescence; bidirectional: low = inhibitor, high = activator. raw Tl+ flux slope (below DMSO = inhibition, above = activation) at 10 µM. 3,700 tested, 48% active. shares compounds with Cl transport mod;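 active means thallium flux slope beyond 3 SD from same-plate DMSO control mean in most replicates, usually higher, sometimes lower; inconclusive means repeat tests gave conflicting results; inactive means no significant difference from controls in most replicates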;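 further: slope of initial-normalized fluorescence between seconds 10 and 20 after thallium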
HEK counter2 – native HEK Tl+ uptake effects, second counter-screen – HEK cells, counterscreen 2, counter-screen for KCC2 modulator project, confirmation; shares compounds with Cl transport mod; HEK293 parental, thallium flux FluoZin-2 fluorescence slope; thallium flux slope at 10 µM; 3,700 tested, 33% active;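 active means thallium flux slope above the same plate's solvent-control mean plus 3 SD in both duplicate wells; inconclusive means duplicate wells that disagreed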;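 further: run without ouabain in cells lacking the KCC2 cotransporter; slope of fluorescence scaled to its starting value between 10 and 20 s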
Active calls of the source: *. Only some compounds are listed: those with a hit (about 3.7% of all), similar ones and a draw of the others.

COc1cccc(-c2nc(CS(=O)CC(=O)N3CCC4(CC3)OCCO4)c(C)o2)c1 (stereo not drawn) was read as MT stabilizer 6, DTT redox prof 1, Cl transport mod -5.5*, bCat nuc transl -1, KCC2 sec1 0.0071, KCC2 bumet counter 0.0046, KCC2 sec2 inconclusive, HEK293 Tl flux 0.0066, KCC2 ouabain 0.017 and HEK counter2 0.0097.
`O=C1NC(=O)C(=Cc2coc3ccccc3c2=O)C(=O)N1` gave MT stabilizer 2, DTT redox prof -1, Cl transport mod -4.1*, bCat nuc transl -2, ROMK mod -0.58, KCC2 sec1 0.0058, KCC2 bumet counter 0.0058*, KCC2 sec2 inconclusive, HEK293 Tl flux 0.0059*, KCC2 ouabain 0.014* and HEK counter2 0.0099.
`Cc1ccc(C(=O)C2(C)N(O)C(C)C(c3cccs3)=[N+]2[O-])cc1` (stereo not drawn) gave MT stabilizer 4, DTT redox prof 2 and bCat nuc transl -3.
`CCCCNC(=O)Nc1ccc(C(O)(C(=O)OCC)C(F)(F)F)cc1` (stereo not drawn) gave MT stabilizer 3, DTT redox prof 0, Cl transport mod -4.7*, bCat nuc transl -2, ROMK mod -0.59, KCC2 sec1 0.0078, KCC2 bumet counter 0.0069, KCC2 sec2 0.032, HEK293 Tl flux inconclusive, KCC2 ouabain 0.022 and HEK counter2 0.0099.
For CC(C)N1C(=O)NC(=O)C2(Cc3cc([N+](=O)[O-])ccc3N(C)C2c2ccccc2)C1=O (stereo not drawn) the results were MT stabilizer 6, DTT redox prof 0, Cl transport mod 0.093 and bCat nuc transl 1.
N#Cc1c(/N=C/c2ccc(O)cc2O)sc2c1C1CCN2CC1 was read as MT stabilizer 2, DTT redox prof 0, Cl transport mod 0.072, bCat nuc transl 1 and ROMK mod 0.43.
For C[n+]1c(-c2ccccc2)cc(-c2ccc(Cl)cc2)cc1-c1ccccc1 the results were MT stabilizer 5, DTT redox prof 1, Cl transport mod 0.028, bCat nuc transl 1 and ROMK mod -1.4.
For Nc1ccccc1C(=O)OCC(=O)N1CCc2ccccc21 the results were MT stabilizer 1, DTT redox prof 0, bCat nuc transl 0, ROMK mod -0.43, KCC2 sec1 0.0062, KCC2 bumet counter inconclusive, KCC2 sec2 0.03, HEK293 Tl flux inconclusive, KCC2 ouabain 0.013* and HEK counter2 0.011.
O=c1[nH]c(=S)n(C2CC2)c(O)c1C=NCCN1CCOCC1 was read as Cl transport mod 1.6 and bCat nuc transl -1.
For CN1CCN(Cc2nc3ccccc3n2C)CC1 the results were MT stabilizer 2, DTT redox prof 0, Cl transport mod 6.9*, bCat nuc transl -5, KCC2 sec1 0.0061, KCC2 bumet counter 0.0047, KCC2 sec2 inconclusive, HEK293 Tl flux 0.0079, KCC2 ouabain inconclusive and HEK counter2 0.011.
O=c1c(C=Nc2cccnc2Cl)c(O)n(CCCCl)c(=O)n1C1CCCCC1 was read as MT stabilizer 2, DTT redox prof 0, Cl transport mod 1.3, bCat nuc transl 0 and ROMK mod -0.39.
Screening CCN1CCN(Cc2cc(C(C)(C)C)c(O)c(C(C)(C)C)c2)CC1 returned MT stabilizer 2, DTT redox prof 1, Cl transport mod -0.073, bCat nuc transl -5 and ROMK mod -0.68.
CN1CCc2nc(N)c(C#N)c(-c3ccccc3)c2C1 was read as MT stabilizer 2, DTT redox prof 0 and bCat nuc transl -4.
`O=c1c2ccccc2[nH]c(=S)n1-c1ccc(Br)cc1` gave MT stabilizer 3, DTT redox prof -1, Cl transport mod 20*, bCat nuc transl 0, ROMK mod -0.65, KCC2 sec1 0.0064, KCC2 bumet counter 0.041*, KCC2 sec2 0.042*, HEK293 Tl flux 0.028*, KCC2 ouabain 0.044* and HEK counter2 0.027*.
`CN(C)c1ccc(N=Cc2c(O)n(CCC3=CCCCC3)c(=O)[nH]c2=O)cc1` gave MT stabilizer 3, DTT redox prof 0, bCat nuc transl -1 and ROMK mod -2.7.
CCCCCSc1cc(OC)c(CCN(C)C)cc1OC was read as MT stabilizer 4, DTT redox prof -5, Cl transport mod 1.7, bCat nuc transl -3 and ROMK mod -1.5.
`O=c1[nH]c(=S)n(Cc2ccc(F)cc2)c(O)c1/C=N/N1CCCCCC1` gave MT stabilizer 3, DTT redox prof 0, Cl transport mod 0.51 and bCat nuc transl 0.

Source: PubChem BioAssay
